According to ChEMBL document CHEMBL1126265, “Novel 5-HT3 antagonists: indol-3-ylspiro(azabicycloalkane-3,5'(4'H)-oxazoles)” (J Med Chem, 1992):

Tests used:
[1] = biological target: T1, Serotonin 3 (5-HT3) receptor (Rattus norvegicus, UniProt P35563+Q9JJ16); assay: Displacement of [3H]Q-ICS-205-930 from 5-hydroxytryptamine 3 receptor recognition sites in rat brain membranes; assay type: cell membranes
T1 sequence (P35563 whole entry): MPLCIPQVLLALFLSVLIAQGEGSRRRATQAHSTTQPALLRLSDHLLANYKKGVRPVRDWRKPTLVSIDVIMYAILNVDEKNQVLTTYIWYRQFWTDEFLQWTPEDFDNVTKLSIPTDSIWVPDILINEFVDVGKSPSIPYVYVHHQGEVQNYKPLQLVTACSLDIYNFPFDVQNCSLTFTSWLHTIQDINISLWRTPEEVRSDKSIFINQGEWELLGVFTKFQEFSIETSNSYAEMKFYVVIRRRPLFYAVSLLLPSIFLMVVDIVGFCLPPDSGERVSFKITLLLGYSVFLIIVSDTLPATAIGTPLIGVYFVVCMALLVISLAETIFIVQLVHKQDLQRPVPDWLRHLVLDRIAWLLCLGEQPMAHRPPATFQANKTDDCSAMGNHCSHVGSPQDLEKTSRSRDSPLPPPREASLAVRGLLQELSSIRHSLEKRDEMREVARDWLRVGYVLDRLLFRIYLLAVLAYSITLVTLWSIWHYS
T1 sequence (Q9JJ16 whole entry): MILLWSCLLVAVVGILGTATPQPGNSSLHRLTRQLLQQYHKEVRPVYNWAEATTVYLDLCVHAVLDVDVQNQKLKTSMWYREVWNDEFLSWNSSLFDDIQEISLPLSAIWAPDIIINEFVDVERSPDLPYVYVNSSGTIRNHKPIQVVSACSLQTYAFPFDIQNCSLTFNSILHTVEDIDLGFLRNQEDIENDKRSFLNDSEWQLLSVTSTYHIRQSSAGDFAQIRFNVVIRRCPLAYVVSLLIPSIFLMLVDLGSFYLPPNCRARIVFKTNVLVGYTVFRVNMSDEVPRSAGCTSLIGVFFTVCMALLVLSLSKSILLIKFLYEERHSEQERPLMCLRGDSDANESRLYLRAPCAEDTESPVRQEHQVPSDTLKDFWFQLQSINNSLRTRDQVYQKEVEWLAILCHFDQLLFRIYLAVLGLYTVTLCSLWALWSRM
Outline: (§1)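 Value reported as mean ± SEM where n ≥ 3 independent determinations; where no SEM is given, mean of two independent determinations, individual values typically within ±10% of the mean.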

[2] = biological target: T1, Serotonin 3 (5-HT3) receptor; assay: Compound was evaluated for the displacement of [3H]Q-ICS-205-930 from 5-HT3 recognition sites in rat brain membranes; assay type: cell membranes; outline: as §1

| SMILES | IC50 [1] [nM] | IC50 [2] [nM] |
| --- | --- | --- |
| Cn1cc(C2=NC[C@]3(CN4CCC3CC4)O2)c2ccccc21 | 2.88 |  |
| Cn1cc(C2=NCC3(CN4CCC3CC4)O2)c2ccccc21 (stereo not given) | 3.16 |  |
| Cn1cc(C2=NC[C@@]3(CN4CCC3CC4)O2)c2ccccc21 | 2.57 |  |
| C#CCn1cc(C2=NCC3(CN4CCC3CC4)O2)c2ccccc21 (stereo not given) | 6.17 |  |
| Cn1c([Si](C)(C)C)c(C2=NCC3(CN4CCC3CC4)O2)c2ccccc21 (stereo not given) |  | 155 |
| Cn1cc(C2=NCC3(CN4CCC3CC4)O2)c2cc(N)ccc21 (stereo not given) | 575 |  |
| Cc1ccc2c(c1)c(C1=NCC3(CN4CCC3CC4)O1)cn2C (stereo not given) | 132 |  |
| Cc1cccc2c(C3=NCC4(CN5CCC4CC5)O3)cn(C)c12 (stereo not given) | 8.91 |  |
| CN1CCC2(CC1)CN=C(c1cn(C)c3ccccc13)O2 | 158 |  |
| Cn1cc(C2=NCC3(CC4CCC(C3)N4Cc3ccccc3)O2)c2ccccc21 (stereo not given) | 174 |  |
| Cn1cc(C2=NCC3(CN4CCC3CC4)O2)c2cc(F)ccc21 (stereo not given) | 14.8 |  |
| Cn1cc(C2=NCC3(C[N+]4([O-])CCC3CC4)O2)c2ccccc21 (stereo not given) | 2630 |  |
| c1ccc2c(C3=NCC4(CN5CCC4CC5)O3)[nH]nc2c1 (stereo not given) | 26.3 |  |
| c1ccc2c(C3=NCC4(CN5CCC4CC5)O3)csc2c1 (stereo not given) | 26.9 |  |
| Cn1c(I)c(C2=NCC3(CN4CCC3CC4)O2)c2ccccc21 (stereo not given) | 26.9 |  |
| Cn1cc(C2=NCC3(CC4CCC(C3)N4)O2)c2ccccc21 (stereo not given) | 11.2 |  |
| Cn1cc(C2=NC[C@@]3(C[N@@]4CC[C@@H]3C4)O2)c2ccccc21 | 3.47 |  |
| C=CCn1cc(C2=NCC3(CN4CCC3CC4)O2)c2ccccc21 (stereo not given) | 7.94 |  |

| SMILES | IC50 [1] [nM] | IC50 [2] [nM] |
| --- | --- | --- |
| CCn1cc(C2=NCC3(CN4CCC3CC4)O2)c2ccccc21 (stereo not given) | 13.5 |  |
| CC(=O)c1c(C2=NCC3(CN4CCC3CC4)O2)c2ccccc2n1C (stereo not given) | 6.46 |  |
| Cn1cc(C2=NC[C@]3(C[N@@]4CC[C@@H]3C4)O2)c2ccccc21 | 3.09 |  |
| COc1ccc2c(c1)c(C1=NCC3(CN4CCC3CC4)O1)cn2C (stereo not given) | 263 |  |
| COc1cccc(C2=NCC3(CN4CCC3CC4)O2)c1 (stereo not given) | 407 |  |
| c1ccc2c(c1)c(C1=NCC3(CN4CCC3CC4)O1)cn2CC1CC1 (stereo not given) | 13.2 |  |
| Cn1cc(C2=NCC3(CCN4CCCC3C4)O2)c2ccccc21 (stereo not given) | 1.12 |  |
| Cn1cc(C2=NCC3(CN4CCC3CC4)O2)c2cc(O)ccc21 (stereo not given) | 195 |  |
| Cn1cc(C2=NCC3(CN4CCC3CC4)O2)c2cc([N+](=O)[O-])ccc21 (stereo not given) | 229 |  |
| c1ccc2c(C3=NCC4(CN5CCC4CC5)O3)c[nH]c2c1 (stereo not given) | 4.79 |  |
| Cn1cc(C2=NCC3(C[N+]4(C)CCC3CC4)O2)c2ccccc21 (single isomer, unassigned; 22n) | 42.7 |  |
| Cn1cc(C2=NCC3(C[N+]4(C)CCC3CC4)O2)c2ccccc21 (single isomer, unassigned; 22o) | 10.2 |  |
| CN1C2CCC1CC1(CN=C(c3cn(C)c4ccccc34)O1)C2 (stereo in doubt; 22b) | 4.57 |  |
| Cn1cc(C2=NCC3(CC4CCC(C3)[N+]4(C)C)O2)c2ccccc21 (stereo in doubt; 22c) | 5.01 |  |
| CN1C2CCC1CC1(CN=C(c3cn(C)c4ccccc34)O1)C2 (stereo in doubt; 22d) | 6.31 |  |
| Cn1cc(C2=NCC3(CC4CCC(C3)[N+]4(C)C)O2)c2ccccc21 (stereo in doubt; 22e) | 3.31 |  |
| CN1[C@@H]2CC[C@H]1C[C@@H](OC(=O)c1c[nH]c3ccccc13)C2 [TROPISETRON] |  | 1.26 |
